Measurements: BindingDB's records for PubMed 35700596 (2022)

Each compound was assayed against T1, Nuclear factor of activated T-cells, cytoplasmic 1 (Homo sapiens, UniProt O95644) (assay: Inhibition of NFATC activity in HEK293T cells preincubated for 2 hrs followed by ionomycin/phorbol 12-myristate 13-acetate stimulation and measured after 4 hrs by luciferase reporter assay).
T1 sequence (O95644 whole entry): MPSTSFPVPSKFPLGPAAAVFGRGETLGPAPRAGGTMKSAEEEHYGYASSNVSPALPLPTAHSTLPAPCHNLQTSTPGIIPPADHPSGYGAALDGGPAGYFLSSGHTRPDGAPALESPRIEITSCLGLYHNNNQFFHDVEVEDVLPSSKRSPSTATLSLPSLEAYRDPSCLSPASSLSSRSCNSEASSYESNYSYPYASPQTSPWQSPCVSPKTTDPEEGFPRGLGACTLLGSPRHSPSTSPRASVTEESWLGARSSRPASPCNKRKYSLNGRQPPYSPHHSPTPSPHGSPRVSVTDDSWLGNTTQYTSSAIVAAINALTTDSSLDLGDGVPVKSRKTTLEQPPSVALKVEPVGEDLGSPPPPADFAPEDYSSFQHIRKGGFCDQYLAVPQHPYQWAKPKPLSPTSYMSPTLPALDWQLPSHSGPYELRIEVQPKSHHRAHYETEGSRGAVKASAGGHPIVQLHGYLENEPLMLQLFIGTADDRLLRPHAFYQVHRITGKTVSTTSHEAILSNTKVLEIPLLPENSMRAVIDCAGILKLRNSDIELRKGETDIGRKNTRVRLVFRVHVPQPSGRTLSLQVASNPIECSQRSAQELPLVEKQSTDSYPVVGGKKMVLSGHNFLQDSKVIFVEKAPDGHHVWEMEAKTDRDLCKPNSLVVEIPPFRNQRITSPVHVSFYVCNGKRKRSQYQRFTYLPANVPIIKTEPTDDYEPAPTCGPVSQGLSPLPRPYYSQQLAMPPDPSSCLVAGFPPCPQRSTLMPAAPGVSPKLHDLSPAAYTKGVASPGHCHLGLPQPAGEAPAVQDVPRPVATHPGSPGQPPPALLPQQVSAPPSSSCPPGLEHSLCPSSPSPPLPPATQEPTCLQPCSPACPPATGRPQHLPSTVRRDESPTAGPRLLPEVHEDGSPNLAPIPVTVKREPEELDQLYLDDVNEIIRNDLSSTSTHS
Outline: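 HEK 293T cells (7.5 × 10⁴/well) co-transfected by CaCl₂ method with 100 ng 3xNFAT-luc and 1 ng pRLnull as transfection control. At 24 h, compound added for 2 h, then stimulated with 1 µM ionomycin, PMA and CaCl₂ for 4 h (20 ng/ml PMA and 2 mM CaCl₂ per figure legend). Luciferase read from crude extracts, relative to stimulated no-compound control (100%). Single doses 50 and 5 μM; dose-response 0.1–50 μM. IC50 by nonlinear regression; 3 experiments in triplicate.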

SMILES	IC50
CS(=O)(=O)NCc1cccc(NC(=O)c2csc3ccccc23)c1	18.7 µM
CS(=O)(=O)NCc1cccc(NC(=O)c2ccc3[nH]ccc3c2)c1	11.6 µM
Cc1ccc(C(=O)NCC(=O)Nc2cc(S(=O)(=O)Nc3ccc(Cl)cc3)ccc2Cl)s1	4.5 µM
